Source: ChEMBL document CHEMBL5647683 (Oncogene, 2008)
Active and inactive are the calls of the source. No cut-off for these calls is given here.

Assays:
[1] = AUC(0-24hrs) in human HT-29 cells xenografted athymic NMRI-nu/nu female mouse at 20 mg/kg, po administered daily for 25 days by LC-MS-MS method; type: ADME, organism-based; conditions: in vivo, time 25 day
Mus musculus [2] = test: In vivo inhibition of HER2 phosphorylation in EGFR L858R/T790M mutant driven lung cancer mouse model at 20 mg/kg, po measured after 48 hrs by immunohistochemical staining; type: functional, organism-based
Method in brief: (§1)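 Doxycycline-maintained L858R/T790M EGFR bitransgenic mice, three per group, received 20 mg/kg by gavage, alone or with 2 mg/kg intraperitoneal rapamycin, three times at 24 h intervals. Mice were killed 1 h after the last dose, about 48 h from the start. Lung sections immunostained for phosphorylated receptors; littermates served as controls.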

[3] = Inhibition of human EGFR L747_P753del7insS-T790M mutant expressed in mouse BaF3 cells assessed as reduction in cell survival incubated for 48 hrs by WST assay
A-431 = test: Antitumor activity against human A-431 cells xenografted athymic NMRI-nu/nu female mouse as reduction in EGFR phosphorylation at 20 mg/kg, po administered daily for 25 days by immunohistochemical staining; type: functional, organism-based; conditions: time 25.0 day
Method in brief: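 A431 flank xenografts in female NMRI-nu/nu mice dosed daily by oral gavage in HP-β-CD/acetic acid/Natrosol vehicle. Tumors collected 6 h after the last dose. Sections immunostained for phospho-EGFR and phospho-AKT.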

NIH3T3 [4] = test: Inhibition of colony formation in EGFR mutant L858R expressing mouse NIH3T3 cells assessed as number of colonies at 1 to 10000 nM incubated for 2 week by soft agar assay; type: functional, cell-based; conditions: dose 1-10000 nM, time 2.0 weeks
Method in brief: (§2)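 NIH-3T3 cells expressing wild-type or mutant EGFR suspended in top agar (DMEM, 10% calf serum, 0.4% agar) over 0.5% agar bottom layer; drug added to top layer; wild-type cells supplemented with 100 ng/ml EGF. Triplicate plating, 2-week incubation; colonies counted from 10 fields photographed at ×4; values normalized to untreated.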

Mus musculus [5] = test: Antitumor activity against EGFR L858R/T790M mutant driven lung cancer mouse model assessed as histological change in foci of localized inflammatory cells at 20 mg/kg, po administered daily for 2 weeks in the presence of rapamycin by IHC staining based analysis; type: functional, organism-based
[6] = biological target: Casein kinase 2 (Homo sapiens) (UniProt P67870+P68400+P19784+Q8NEV1); test: Inhibition of CK2 (unknown origin) assessed as remaining activity relative to control; values are per cent of control
[7] = AUC(0-24hrs) in human SK-OV-3 cells xenografted athymic NMRI-nu/nu female mouse at 20 mg/kg, po administered daily for 25 days by LC-MS-MS method; type: ADME, organism-based; conditions: in vivo, time 25 day
Mus musculus [8] = test: In vivo inhibition of EGFR phosphorylation in EGFR L858R/T790M mutant driven lung cancer mouse model at 20 mg/kg, po measured after 48 hrs by immunohistochemical staining; type: functional, organism-based; method in brief: as §1
NIH3T3 [9] = test: Inhibition of human EGFR mutant R108K phosphorylation at Y1173 residue expressed in mouse NIH3T3 cells at 1 to 10000 nM incubated for 2 hrs by immunoblot analysis; type: cell-based; conditions: dose 1-10000 nM
[10] = biological target: Tyrosine-protein kinase CSK (Homo sapiens) (UniProt P41240); test: Inhibition of CSK (unknown origin) assessed as remaining activity relative to control; values are per cent of control
Mus musculus [11] = test: Antitumor activity against EGFR L858R/T790M mutant driven lung cancer mouse model assessed as increase in fibrosis inside tumor nodules at 20 mg/kg, po administered daily for 2 weeks by IHC staining based analysis; type: functional, organism-based
[12] = biological target: Ribosomal protein S6 kinase alpha-5 (Homo sapiens) (UniProt O75582); test: Inhibition of MSK1 (unknown origin) assessed as remaining activity relative to control; values are per cent of control
[13] = biological target: Mitogen-activated protein kinase 13 (Homo sapiens) (UniProt O15264); test: Inhibition of SAPK4 (unknown origin) assessed as remaining activity relative to control; values are per cent of control
[14] = biological target: Serine/threonine-protein kinase Sgk1 (Homo sapiens) (UniProt O00141); test: Inhibition of SGK (unknown origin) assessed as remaining activity relative to control; values are per cent of control
Mus musculus [15] = test: Inhibition of mTOR signaling in EGFR L858R/T790M mutant driven lung cancer mouse model assessed as reduction in S6 phosphorylation at 20 mg/kg, po measured after 48 hrs in the presence of rapamycin by immunohistochemical staining; type: functional, organism-based
Method in brief: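 Tet-op-L858R/T790M EGFR/CCSP-rtTA bitransgenic mice on continuous doxycycline diet; three tumor-bearing mice per group given oral gavage at 20 mg/kg (0.5% methocellulose–0.4% Tween 80) plus rapamycin 2 mg/kg i.p. (ethanol stock diluted in 5% PEG400, 5% Tween 80), three doses at 24 h intervals; killed 1 h after last dose; lung sections stained for phospho-S6.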

NIH3T3 [16] = test: Inhibition of colony formation in EGFR double mutant L858R/T790M expressing mouse NIH3T3 cells assessed as number of colonies at 1 to 10000 nM incubated for 2 week by soft agar assay; type: functional, cell-based; conditions: dose 1-10000 nM, time 2.0 weeks; method in brief: as §2

Sequence of Mitogen-activated protein kinase 13 (Homo sapiens) (O15264 whole entry): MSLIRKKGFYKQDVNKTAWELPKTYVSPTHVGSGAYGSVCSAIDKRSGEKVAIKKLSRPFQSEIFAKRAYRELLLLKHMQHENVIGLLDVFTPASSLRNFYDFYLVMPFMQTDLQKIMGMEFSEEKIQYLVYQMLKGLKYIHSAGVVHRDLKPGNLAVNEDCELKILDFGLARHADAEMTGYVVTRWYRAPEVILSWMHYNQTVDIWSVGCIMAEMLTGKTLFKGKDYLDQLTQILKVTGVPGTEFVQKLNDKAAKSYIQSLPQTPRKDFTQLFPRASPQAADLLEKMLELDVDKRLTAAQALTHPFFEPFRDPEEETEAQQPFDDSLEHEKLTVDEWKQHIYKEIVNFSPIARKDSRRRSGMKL
Sequence of Ribosomal protein S6 kinase alpha-5 (Homo sapiens) (O75582 whole entry, looked up): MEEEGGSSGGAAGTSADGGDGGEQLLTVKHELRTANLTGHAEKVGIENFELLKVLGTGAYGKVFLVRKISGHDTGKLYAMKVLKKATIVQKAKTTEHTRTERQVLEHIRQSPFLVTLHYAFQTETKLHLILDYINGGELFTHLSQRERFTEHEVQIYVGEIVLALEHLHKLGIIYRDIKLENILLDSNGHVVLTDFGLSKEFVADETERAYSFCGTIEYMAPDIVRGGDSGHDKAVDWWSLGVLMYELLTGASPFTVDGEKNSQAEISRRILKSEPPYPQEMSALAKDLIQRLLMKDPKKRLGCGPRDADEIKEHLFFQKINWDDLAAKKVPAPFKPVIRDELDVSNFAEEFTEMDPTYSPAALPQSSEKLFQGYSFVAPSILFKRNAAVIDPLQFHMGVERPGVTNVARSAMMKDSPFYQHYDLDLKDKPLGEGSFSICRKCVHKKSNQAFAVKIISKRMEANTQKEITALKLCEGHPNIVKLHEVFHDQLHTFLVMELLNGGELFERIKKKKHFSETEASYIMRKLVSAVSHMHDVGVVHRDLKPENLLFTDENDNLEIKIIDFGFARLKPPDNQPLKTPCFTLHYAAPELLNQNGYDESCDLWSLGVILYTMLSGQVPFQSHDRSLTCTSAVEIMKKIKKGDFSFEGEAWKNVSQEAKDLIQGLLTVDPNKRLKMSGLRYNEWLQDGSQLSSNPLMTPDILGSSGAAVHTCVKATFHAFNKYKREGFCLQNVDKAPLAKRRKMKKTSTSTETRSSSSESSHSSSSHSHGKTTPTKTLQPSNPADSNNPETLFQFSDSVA
Sequence of Serine/threonine-protein kinase Sgk1 (Homo sapiens) (O00141 whole entry): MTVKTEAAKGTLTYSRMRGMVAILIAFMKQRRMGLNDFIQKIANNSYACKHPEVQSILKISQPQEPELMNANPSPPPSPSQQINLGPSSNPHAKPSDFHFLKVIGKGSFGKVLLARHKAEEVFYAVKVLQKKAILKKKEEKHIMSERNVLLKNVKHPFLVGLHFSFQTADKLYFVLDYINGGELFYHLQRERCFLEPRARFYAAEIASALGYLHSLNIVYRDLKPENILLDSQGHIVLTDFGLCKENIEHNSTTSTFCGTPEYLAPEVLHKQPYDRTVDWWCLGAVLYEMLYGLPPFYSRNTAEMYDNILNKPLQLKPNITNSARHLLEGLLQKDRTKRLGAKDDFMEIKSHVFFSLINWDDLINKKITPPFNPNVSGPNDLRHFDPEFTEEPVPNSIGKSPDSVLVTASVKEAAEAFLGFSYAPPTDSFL
Sequence of Tyrosine-protein kinase CSK (Homo sapiens) (P41240 2-450 limits assumed): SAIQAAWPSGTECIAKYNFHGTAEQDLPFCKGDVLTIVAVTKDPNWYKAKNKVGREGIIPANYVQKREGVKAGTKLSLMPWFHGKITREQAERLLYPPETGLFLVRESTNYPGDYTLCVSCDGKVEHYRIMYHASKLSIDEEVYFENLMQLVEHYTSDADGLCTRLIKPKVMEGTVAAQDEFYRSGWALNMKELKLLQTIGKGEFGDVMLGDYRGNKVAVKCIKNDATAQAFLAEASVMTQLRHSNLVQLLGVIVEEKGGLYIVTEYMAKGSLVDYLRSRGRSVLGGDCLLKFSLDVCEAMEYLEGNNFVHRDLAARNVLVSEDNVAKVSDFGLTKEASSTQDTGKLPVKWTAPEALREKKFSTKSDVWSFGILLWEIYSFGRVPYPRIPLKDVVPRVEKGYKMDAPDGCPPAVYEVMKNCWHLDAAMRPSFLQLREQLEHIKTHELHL

For `CN(C)C/C=C/C(=O)Nc1cc2c(Nc3ccc(F)c(Cl)c3)ncnc2cc1O[C@H]1CCOC1` [AFATINIB], the AUC at 600 h [1] was 5.06 µM·h, the Activity (Mus musculus [2]) was “Active” and the IC50 [3] was 49 nM. The Activity (A-431) was “Active”, the inhibition (NIH3T3 [4]) was “Active” and the Activity (Mus musculus [5]) was “Active”. For the same compound, the residual activity [6] was 100%, the AUC at 600 h [7] was 2.16 µM·h and the Activity (Mus musculus [8]) was “Active”. For the same compound, the inhibition (NIH3T3 [9]) was “Active”, the residual activity [10] was 46% and the Activity (Mus musculus [11]) was “Active”. For the same compound, the residual activity [12] was 91%, the residual activity [13] was 97% and the residual activity [14] was 72%. For the same compound, the Activity (Mus musculus [15]) was “Active” and the inhibition (NIH3T3 [16]) was “Active”.
